# Results from ChEMBL document CHEMBL1145986, “Dual protein farnesyltransferase-geranylgeranyltransferase-I inhibitors as potential cancer chemotherapeutic agents” (J Med Chem, 2003).
# What was measured:
# [1] = biological target: T1, Protein farnesyltransferase (Homo sapiens, UniProt P49354+P49356); test: Concentration required to inhibit recombinant human farnesyltransferase (FTase) catalyzed incorporation of [3H]FPP into recombinant Ras-CVIM.; format: protein-complex assay
# [2] = biological target: T2, Geranylgeranyl transferase type I (Homo sapiens, UniProt P49354+P53609); test: Concentration required to inhibit recombinant human geranylgeranyl transferase type I (GGTase-I) catalyzed incorporation of [3H]GGPP to the C-terminus of human K-Ras.; format: protein-complex assay
# Method in brief: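 Human GGTase-I transferring [3H]GGPP onto a biotinylated peptide matching the human K-Ras C-terminus. IC50 is the concentration giving 50% inhibition of incorporation. For the GGPP-competition check, IC50 was also determined at 20, 100 and 500 nM GGPP. Data with n > 2 are given as mean ± SEM.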
# [3] = biological target: T1, Protein farnesyltransferase; test: Inhibition of hDJ2 protein farnesylation; format: functional
# Method in brief: (§1)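 PSN-1 pancreatic carcinoma cells were exposed to inhibitor for 24 h. Lysates were run on SDS-PAGE and Western blotted with antibodies to hDJ2, Rap1a or K-Ras. Unprocessed and prenylated forms were told apart by their different electrophoretic mobility.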
# [4] = biological target: Protein farnesyl/geranylgeranyl transferase (Homo sapiens, UniProt P49354+P49356+P53609); test: Inhibition of K-Ras processing, farnesylation and/or geranylgeranylation in human PSN1 cells; format: functional, cell-based; method in brief: as §1
# [5] = biological target: T2, Geranylgeranyl transferase type I; test: Inhibition of Rap1a protein geranylgeranylation in human PSN1 cells; format: functional, cell-based; method in brief: as §1
Compound,IC50 [1],IC50 [2],EC50 [3],EC50 [4],EC50 [5]
CCC1(c2cccc(Oc3cc(Cc4cncn4C)ccc3C#N)c2)CCCCN(C)C1=O (stereo unspecified),0.6 nM,10 nM,,,
N#Cc1ccc(Cn2ccnc2)cc1Oc1cccc(C2CCCCNC2=O)c1 (stereo unspecified),41 nM,1200 nM,,,
CCC1(c2cccc(Oc3cc(C(C)(N)c4cncn4C)ccc3C#N)c2)CCCCN(C)C1=O (stereo unspecified),0.38 nM,5.1 nM,,,
CCC1(c2cccc(Oc3cc(Cc4cnc[nH]4)ccc3C#N)c2)CCCCN(C)C1=O (stereo unspecified),13 nM,12 nM,,,
CCC1(c2cccc(Oc3cc(C(=O)c4cncn4C)ccc3C#N)c2)CCCCN(C)C1=O (stereo unspecified),1800 nM,10000 nM,,,
CC[C@@]1(c2cccc(Oc3cc(Cn4ccnc4)ccc3C#N)c2)CCCCN(C)C1=O,1.4 nM,5.8 nM,,,
CC[C@]1(c2cccc(Oc3cc(Cn4ccnc4)ccc3C#N)c2)CCCCN(C)C1=O,5.3 nM,25 nM,,,
CC[C@@]1(c2cccc(Oc3cc([C@](C)(N)c4cncn4C)ccc3C#N)c2)CCCCN(C)C1=O,,3.6 nM,2.1 nM,340 nM,470 nM
CN1CCCC[C@@](CCC(F)(F)F)(c2cccc(Oc3cc([C@](C)(N)c4cncn4C)ccc3C#N)c2)C1=O,0.19 nM,2.5 nM,3.1 nM,207 nM,47 nM
CCC[C@@]1(c2cccc(Oc3cc([C@](C)(N)c4cncn4C)ccc3C#N)c2)CCCCN(C)C1=O,0.46 nM,2.9 nM,0.9 nM,100 nM,220 nM
CN1CCCCC(c2cccc(Oc3cc(Cn4ccnc4)ccc3C#N)c2)C1=O (stereo unspecified),61 nM,560 nM,,,
CCC1(c2cccc(Oc3cc(C(C)(O)c4cncn4C)ccc3C#N)c2)CCCCN(C)C1=O (stereo unspecified),1.2 nM,13 nM,,,
CN1CCCC[C@@H](c2cccc(Oc3cc([C@](C)(N)c4cncn4C)ccc3C#N)c2)C1=O,11 nM,92 nM,,,
CCC1(c2cccc(Oc3cc(Cn4ccnc4)ccc3C#N)c2)CCCCNC1 (stereo unspecified),100 nM,280 nM,,,
CCC1(c2cccc(Oc3cc(Cn4ccnc4)ccc3C#N)c2)CCCCNC1=O (stereo unspecified),1.3 nM,20 nM,,,
CN1CCCC[C@@](CCC2CC2)(c2cccc(Oc3cc([C@](C)(N)c4cncn4C)ccc3C#N)c2)C1=O,0.18 nM,0.81 nM,11 nM,1290 nM,> 1000 nM
CN1CCCC[C@@](C)(c2cccc(Oc3cc([C@](C)(N)c4cncn4C)ccc3C#N)c2)C1=O,0.41 nM,30 nM,26 nM,3730 nM,3990 nM
CCC1(c2cccc(Oc3cc(C(N)c4cncn4C)ccc3C#N)c2)CCCCN(C)C1=O (stereo unspecified),0.19 nM,8 nM,,,
CC[C@]1(c2cccc(Oc3cc([C@@](C)(N)c4cncn4C)ccc3C#N)c2)CCCCN(C)C1=O,7.6 nM,54 nM,120 nM,8000 nM,3200 nM
CCC1(c2cccc(Oc3cc(Cn4ccnc4)ccc3C#N)c2)CCCCN(C(C)=O)C1 (stereo unspecified),1.9 nM,8.9 nM,,,
CCC1(c2cccc(Oc3cc(C(O)c4cncn4C)ccc3C#N)c2)CCCCN(C)C1=O (stereo unspecified),2 nM,17 nM,,,
CN1CCCC[C@@](CC2CC2)(c2cccc(Oc3cc([C@](C)(N)c4cncn4C)ccc3C#N)c2)C1=O,0.3 nM,2.1 nM,1.5 nM,220 nM,87 nM
CCCC[C@@]1(c2cccc(Oc3cc([C@](C)(N)c4cncn4C)ccc3C#N)c2)CCCCN(C)C1=O,0.12 nM,1.4 nM,4 nM,320 nM,250 nM
CCC1(c2cccc(Oc3cc(Cn4ccnc4)ccc3C#N)c2)CCCCN(C)C1=O (racemic),3 nM,7.2 nM,,,
CC[C@]1(c2cccc(Oc3cc([C@](C)(N)c4cncn4C)ccc3C#N)c2)CCCCN(C)C1=O (stereo in doubt),1.5 nM,4.5 nM,11 nM,1900 nM,720 nM
CC[C@@]1(c2cccc(Oc3cc([C@@](C)(N)c4cncn4C)ccc3C#N)c2)CCCCN(C)C1=O (stereo in doubt),0.36 nM,13 nM,6 nM,230 nM,140 nM
